The text below walks through data of ChEMBL document CHEMBL3853360, “Combined Interactions with I1-, I2-Imidazoline Binding Sites and α2-Adrenoceptors To Manage Opioid Addiction” (ACS Med Chem Lett, 2016).

The structures appear in SMILES notation. The source made the active and inactive calls. The calls are words filed in the database; no cut-off is given here. Some results are limits rather than exact numbers.

Assay [1] deals with Mus musculus. In words: Reduction in morphine dependence acquisition in CD1 mouse assessed as inhibition of naloxone-precipitated forepaw tremor frequency at 5 mg/kg, ip administered 15 mins prior to each morphine challenge relative to control. Type of assay: functional. An outline of the steps: (§1)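 Mice received i.p. test compound (5 or 10 mg/kg) 15 min before each of repeated morphine injections, with vehicle and morphine-only controls. Withdrawal was then precipitated with naloxone. Jumping frequency and somatic signs (rearing, forepaw tremor, teeth chattering; summed frequency) were scored and compared with the morphine group. Data are mean ± SEM of 6–10 animals.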

Assay [2] relates to Mus musculus. As to the kind of experiment: Reduction in morphine dependence acquisition in CD1 mouse assessed as inhibition of naloxone-precipitated forepaw tremor frequency at 10 mg/kg, ip administered 15 mins prior to each morphine challenge relative to control. The assay is classed as functional. The procedure, abridged: as §1
A short description of assay [3]: Reduction in morphine dependence expression in CD1 mouse assessed as inhibition of naloxone-precipitated jumping at 10 mg/kg, ip administered acutely 15 mins prior to naloxone challenge relative to control. The assay is classed as functional, organism-based.
The target in assay [4] is T1, Adrenergic receptor alpha-2 (Rattus norvegicus, UniProt P22086+P19328+P22909).
T1 sequence (P22086 whole entry): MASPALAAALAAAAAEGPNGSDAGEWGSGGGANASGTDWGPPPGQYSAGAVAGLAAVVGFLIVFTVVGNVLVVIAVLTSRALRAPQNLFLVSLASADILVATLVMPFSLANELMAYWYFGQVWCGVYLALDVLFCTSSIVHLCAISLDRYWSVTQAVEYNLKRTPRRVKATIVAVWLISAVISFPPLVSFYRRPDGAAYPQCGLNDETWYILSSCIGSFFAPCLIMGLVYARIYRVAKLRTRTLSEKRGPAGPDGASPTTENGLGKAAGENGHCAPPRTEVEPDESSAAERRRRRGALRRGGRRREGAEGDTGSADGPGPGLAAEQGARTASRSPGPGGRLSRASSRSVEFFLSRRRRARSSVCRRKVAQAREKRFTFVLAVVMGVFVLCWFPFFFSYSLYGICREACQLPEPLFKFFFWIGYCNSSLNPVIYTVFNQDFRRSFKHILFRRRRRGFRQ
T1 sequence (P19328 whole entry): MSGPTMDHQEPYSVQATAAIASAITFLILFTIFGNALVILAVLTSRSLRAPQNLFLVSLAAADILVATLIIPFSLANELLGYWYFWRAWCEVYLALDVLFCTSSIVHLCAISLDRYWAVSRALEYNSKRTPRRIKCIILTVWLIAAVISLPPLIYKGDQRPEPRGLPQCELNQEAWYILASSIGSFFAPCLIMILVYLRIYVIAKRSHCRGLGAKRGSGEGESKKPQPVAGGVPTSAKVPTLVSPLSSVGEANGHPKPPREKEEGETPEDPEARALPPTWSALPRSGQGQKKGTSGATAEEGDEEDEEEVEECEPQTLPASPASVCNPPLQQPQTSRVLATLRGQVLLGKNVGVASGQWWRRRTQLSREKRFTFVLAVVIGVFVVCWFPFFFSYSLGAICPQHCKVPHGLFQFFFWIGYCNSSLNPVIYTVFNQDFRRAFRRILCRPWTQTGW
T1 sequence (P22909 whole entry): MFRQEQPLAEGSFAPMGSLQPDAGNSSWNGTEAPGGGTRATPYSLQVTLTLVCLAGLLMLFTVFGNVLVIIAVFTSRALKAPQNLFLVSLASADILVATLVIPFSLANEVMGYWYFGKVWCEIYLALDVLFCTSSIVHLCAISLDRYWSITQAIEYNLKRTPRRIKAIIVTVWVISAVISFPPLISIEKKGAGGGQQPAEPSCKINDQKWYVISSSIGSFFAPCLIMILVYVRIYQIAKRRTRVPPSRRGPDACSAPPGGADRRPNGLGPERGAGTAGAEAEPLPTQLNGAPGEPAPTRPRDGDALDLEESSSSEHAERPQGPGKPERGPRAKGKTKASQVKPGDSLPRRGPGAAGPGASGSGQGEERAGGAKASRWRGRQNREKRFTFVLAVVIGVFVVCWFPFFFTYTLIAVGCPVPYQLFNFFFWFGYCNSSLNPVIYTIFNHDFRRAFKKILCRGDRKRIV
In words: Displacement of [3H]-RX 821002 from alpha2-AR in Sprague-Dawley rat brain membranes after 30 mins by liquid scintillation counting. Type of assay: cell membranes, Membrane. The procedure, abridged: (§2)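 Radioligand competition binding with pKi determined by displacement. I1 sites: [125I]-p-iodoclonidine on rat kidney membranes. I2 sites: [3H]-2-BFI on rat brain membranes. α2-ARs: [3H]-RX821002 on rat brain membranes.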

The subject of assay [5] is Mus musculus. As to the kind of experiment: Reduction in morphine dependence acquisition in CD1 mouse assessed as inhibition of naloxone-precipitated rearing frequency at 10 mg/kg, ip administered 15 mins prior to each morphine challenge relative to control. Type of assay: functional. The procedure, abridged: as §1
Assay [6] in a line: Reduction in morphine dependence expression in CD1 mouse assessed as inhibition of naloxone-precipitated forepaw tremor frequency at 5 mg/kg, ip administered acutely 15 mins prior to naloxone challenge relative to control. Type of assay: functional, organism-based.
Assay [7] in a line: Reduction in morphine dependence expression in CD1 mouse assessed as inhibition of naloxone-precipitated forepaw tremor frequency at 10 mg/kg, ip administered acutely 15 mins prior to naloxone challenge relative to control. The assay is classed as functional, organism-based.
In assay [8] the test system is Mus musculus. In words: Reduction in morphine dependence acquisition in CD1 mouse assessed as inhibition of naloxone-precipitated teeth chattering frequency at 5 mg/kg, ip administered 15 mins prior to each morphine challenge relative to control. Type of assay: functional. The procedure, abridged:
as §1

Assay [9] deals with Mus musculus. As to the kind of experiment: Reduction in morphine dependence acquisition in CD1 mouse assessed as inhibition of naloxone-precipitated jumping at 10 mg/kg, ip administered 15 mins prior to each morphine challenge. Type of assay: functional, organism-based. An outline of the steps:
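Acquisition protocol in mice given repeated morphine. Test drug at 5 or 10 mg/kg i.p. was given 15 min before each morphine injection. Withdrawal was then precipitated with naloxone and jumping frequency counted. Data are mean ± SEM of 6–10 animals, compared with the morphine group.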

The nature of assay [10]: Reduction in morphine dependence expression in CD1 mouse assessed as inhibition of naloxone-precipitated rearing frequency at 5 mg/kg, ip administered acutely 15 mins prior to naloxone challenge relative to control. The assay is classed as functional, organism-based.
The subject of assay [11] is Mus musculus. As to the kind of experiment: Reduction in morphine dependence acquisition in CD1 mouse assessed as inhibition of naloxone-precipitated rearing frequency at 5 mg/kg, ip administered 15 mins prior to each morphine challenge relative to control. Type of assay: functional. The procedure, abridged: as §1
Assay [12] concerns Mus musculus. In words: Reduction in morphine dependence acquisition in CD1 mouse assessed as inhibition of naloxone-precipitated teeth chattering frequency at 10 mg/kg, ip administered 15 mins prior to each morphine challenge relative to control. The assay is classed as functional. The procedure, abridged: as §1
Assay [13] can be described thus: Reduction in morphine dependence expression in CD1 mouse assessed as inhibition of naloxone-precipitated teeth chattering frequency at 5 mg/kg, ip administered acutely 15 mins prior to naloxone challenge relative to control. Type of assay: functional, organism-based.
Assay [14] is described as follows: Displacement of [3H]-2-BFI from I2 receptor imidazoline binding site in Sprague-Dawley rat brain membranes after 30 mins by liquid scintillation counting. The assay is classed as cell membranes, Membrane. The procedure, abridged:
as §2

The nature of assay [15]: Reduction in morphine dependence expression in CD1 mouse assessed as inhibition of naloxone-precipitated teeth chattering frequency at 10 mg/kg, ip administered acutely 15 mins prior to naloxone challenge relative to control. Type of assay: functional, organism-based.
The target in a further assay is Nischarin (Rattus norvegicus, UniProt Q4G017). As to the kind of experiment: Displacement of [125I]-p-iodoclonidine from I1 receptor imidazoline binding site in Sprague-Dawley rat kidney cell membranes after 30 mins by liquid scintillation counting. An outline of the steps:
as §2

Assay [16] is described as follows: Reduction in morphine dependence expression in CD1 mouse assessed as inhibition of naloxone-precipitated rearing frequency at 10 mg/kg, ip administered acutely 15 mins prior to naloxone challenge relative to control. Type of assay: functional, organism-based.
Assay [17] has as its target T1, Adrenergic receptor alpha-2. In words: Displacement of [3H]-clonidine from alpha2-AR in rat brain cortical membranes after 45 mins by liquid scintillation counting. The assay is classed as cell membranes.
Assay [18] in a line: Displacement of [3H]idazoxan from I2 receptor imidazoline binding site in rabbit kidney membranes after 45 mins by […]. The assay is classed as cell membranes, Oryctolagus cuniculus, Membrane.

Chain of Nischarin (Q4G017 whole entry): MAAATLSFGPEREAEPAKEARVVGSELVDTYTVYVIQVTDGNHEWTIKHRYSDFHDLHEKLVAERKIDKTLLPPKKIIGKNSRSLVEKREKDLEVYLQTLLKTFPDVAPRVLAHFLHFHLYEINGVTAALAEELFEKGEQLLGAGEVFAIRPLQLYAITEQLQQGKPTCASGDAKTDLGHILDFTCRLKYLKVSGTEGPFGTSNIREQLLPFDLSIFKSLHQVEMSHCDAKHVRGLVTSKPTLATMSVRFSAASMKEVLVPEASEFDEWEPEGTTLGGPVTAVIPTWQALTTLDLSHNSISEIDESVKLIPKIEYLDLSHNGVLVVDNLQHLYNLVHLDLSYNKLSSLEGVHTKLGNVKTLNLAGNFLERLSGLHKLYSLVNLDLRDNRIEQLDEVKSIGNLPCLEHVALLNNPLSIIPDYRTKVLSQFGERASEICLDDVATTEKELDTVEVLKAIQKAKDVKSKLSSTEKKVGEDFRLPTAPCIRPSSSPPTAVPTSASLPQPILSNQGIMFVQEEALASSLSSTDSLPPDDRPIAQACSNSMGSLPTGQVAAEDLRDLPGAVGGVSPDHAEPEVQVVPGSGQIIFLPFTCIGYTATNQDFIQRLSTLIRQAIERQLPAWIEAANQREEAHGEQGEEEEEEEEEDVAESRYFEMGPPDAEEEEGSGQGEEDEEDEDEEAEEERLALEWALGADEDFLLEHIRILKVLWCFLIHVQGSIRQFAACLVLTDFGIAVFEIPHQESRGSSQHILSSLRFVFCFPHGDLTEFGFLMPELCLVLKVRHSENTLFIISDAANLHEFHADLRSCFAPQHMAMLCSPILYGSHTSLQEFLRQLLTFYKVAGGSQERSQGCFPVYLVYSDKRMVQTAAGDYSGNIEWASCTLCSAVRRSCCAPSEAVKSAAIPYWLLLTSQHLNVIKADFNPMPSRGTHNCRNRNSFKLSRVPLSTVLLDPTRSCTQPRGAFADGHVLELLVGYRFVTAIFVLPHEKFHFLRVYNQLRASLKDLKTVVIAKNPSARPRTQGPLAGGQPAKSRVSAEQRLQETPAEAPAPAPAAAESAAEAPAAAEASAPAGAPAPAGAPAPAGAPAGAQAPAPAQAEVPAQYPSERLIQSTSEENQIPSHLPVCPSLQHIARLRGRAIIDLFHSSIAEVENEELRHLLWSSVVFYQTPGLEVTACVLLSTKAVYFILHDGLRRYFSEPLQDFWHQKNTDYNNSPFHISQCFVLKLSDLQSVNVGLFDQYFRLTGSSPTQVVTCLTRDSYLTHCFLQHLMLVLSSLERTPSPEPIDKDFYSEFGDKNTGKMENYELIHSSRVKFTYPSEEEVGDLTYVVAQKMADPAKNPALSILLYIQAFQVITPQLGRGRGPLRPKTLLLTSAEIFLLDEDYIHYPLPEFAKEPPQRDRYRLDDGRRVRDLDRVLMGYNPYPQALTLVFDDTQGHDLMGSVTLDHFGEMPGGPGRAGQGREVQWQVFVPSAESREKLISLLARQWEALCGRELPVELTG

In the case of `Cc1ccccc1/C=C/C1=NCCN1`, the inhibition in vivo at 5 mg/kg in the assay with Mus musculus [1], in the assay with Mus musculus [8] and with Mus musculus [11] was 34% in each case. Besides, the inhibition in vivo at 10 mg/kg in the assay with Mus musculus [2], in the assay with Mus musculus [5] and in the assay on Mus musculus [12] was 46% throughout. For the same molecule, the inhibition is 90% in assay [3]; 50% in assay [6]; 50% in assay [7]; 50% in assay [10]; 50% in [13]; 50% in assay [15]. Further, in assay [16], the inhibition worked out at 50%. Further, the pKi in assay [4] was below 6; in [14], 9.11. Moreover, the inhibition entry in the assay on Mus musculus [9] is “Active”. On Nischarin, this molecule showed a Ki of 17.8 nM.
Consider `C(=C\c1ccccc1)/C1=NCCN1` [TRACIZOLINE], for which the figures for the negative logarithm of the Ki (pKi) in assay [17] and in assay [18] were below 6 and 8.72, respectively.
